Laboratory results as given in ChEMBL document CHEMBL5252546, “Salutaxel, a Conjugate of Docetaxel and a Muramyl Dipeptide (MDP) Analogue, Acts as Multifunctional Prodrug That Inhibits Tumor Growth and Metastasis” (J Med Chem, 2018).
Activity calls are given as the source filed them. No cut-off for these calls is given here.

What was measured:
[1] = Tmax in mouse tumor implanted with mouse 4T1 cells at 10 mg/kg,iv measured upto 72 hrs; type: ADME, organism-based, Neoplasm
[2] = Drug concentration in rat brain at 4 mg/kg,iv measured after 24 hrs; type: ADME, organism-based; details: in vivo
Summary of the method: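 Rats received 4 mg/kg iv. Parent drug and released docetaxel were assayed in tissues and plasma from the first sampling at 0.25 h to 24 h. The lower limit of quantitation was 200 ng/g.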

[3] = Volume of distribution at steady state in rat at 2 mg/kg,iv measured upto 24 hrs; type: ADME, organism-based; details: in vivo, read-out: Vdss
[4] = Half life in male rat at 4 mg/kg,iv measured upto 24 hrs; type: ADME, organism-based; details: in vivo
[5] = Half life in male rat at 2 mg/kg,iv measured upto 24 hrs; type: ADME, organism-based; details: in vivo
[6] = MRT (0 to infinity) in Beagle dog at 4 mg/kg,iv measured upto 24 hrs; type: ADME, organism-based, Canis lupus familiaris; details: in vivo
[7] = MRT (0 to infinity) in female Beagle dog at 1 mg/kg,iv measured upto 24 hrs; type: ADME, organism-based, Canis lupus familiaris; details: in vivo
[8] = MRT (0 to infinity) in male rat at 2 mg/kg,iv measured upto 24 hrs; type: ADME, organism-based; details: in vivo
[9] = AUC (0-infinity) in Beagle dog at 1 mg/kg,iv measured upto 24 hrs; type: ADME, organism-based, Canis lupus familiaris; design: dose 1 mg/kg, time < 24 hrs, route iv; details: in vivo
Summary of the method: (§1)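 Single iv dose: rats 2, 4 or 8 mg/kg by intravenous injection; Beagle dogs 1, 2 or 4 mg/kg by intravenous infusion. Plasma concentration–time data were analysed by sex and pooled. Reported parameters: Cmax, Tmax, AUC0−t, AUC0−∞, MRT0−∞, t1/2, CL, Vss, given as mean ± SD.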

[10] = AUC (0-t) in Beagle dog at 4 mg/kg,iv measured upto 24 hrs; type: ADME, organism-based, Canis lupus familiaris; design: dose 4 mg/kg, time < 24 hrs, route iv; details: in vivo; summary of the method: as §1
[11] = AUC (0-t) in Beagle dog at 2 mg/kg,iv measured upto 24 hrs; type: ADME, organism-based, Canis lupus familiaris; design: time < 24 hrs, dose 2 mg/kg, route iv; details: in vivo; summary of the method: as §1
[12] = AUC (0-t) in Beagle dog at 1 mg/kg,iv measured upto 24 hrs; type: ADME, organism-based, Canis lupus familiaris; design: dose 1 mg/kg, time < 24 hrs, route iv; details: in vivo; summary of the method: as §1
[13] = AUC (0-t) in male rat at 2 mg/kg,iv measured upto 24 hrs; type: ADME, organism-based; design: time < 24 hrs, dose 2 mg/kg, route iv; details: in vivo; summary of the method: as §1
[14] = Tmax in male Beagle dog at 2 mg/kg,iv measured upto 24 hrs; type: ADME, organism-based, Canis lupus familiaris; details: in vivo
[15] = Cmax in female rat at 8 mg/kg,iv measured upto 24 hrs; type: ADME, organism-based; design: time < 24 hrs, dose 8 mg/kg, route iv; details: in vivo
Summary of the method: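 Rats were given a single iv injection at 2, 4 or 8 mg/kg. Plasma parent drug and released docetaxel were followed over time. Cmax, Tmax, AUC, MRT, t1/2, CL and Vss were reported for males, females and all animals combined.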

[16] = Cmax in male Beagle dog at 4 mg/kg,iv measured upto 24 hrs; type: ADME, organism-based, Canis lupus familiaris; design: time < 24 hrs, dose 4 mg/kg, route iv; details: in vivo
Summary of the method: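 Beagle dogs were given a single iv infusion at 1, 2 or 4 mg/kg. Plasma parent drug and released docetaxel were followed over time. Cmax, Tmax, AUC, MRT, t1/2, CL and Vss were reported by sex and for all dogs combined.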

4T1 [17] = test: Synergistic antitumor activity against mouse 4T1 cells xenografted with BALB/c mouse assessed as decrease in lung metastasis at 10 mg/kg,iv administrated in combination with doxorubicin once per week for 4 weeks; type: functional, organism-based
[18] = Toxicity in BALB/c mouse xenografted with mouse 4T1 cells assessed as decrease in body weight at 10 mg/kg,iv administrated once per week for 4 weeks; type: organism-based; details: in vivo, 672 h
4T1 [19] = test: Antitumor activity against mouse 4T1 cells xenografted with BALB/c mouse assessed as reduction lung metastatic nodules at 5 to 20 mg/kg,iv administrated once per week for 4 weeks; type: functional, organism-based; details: dose 5-20 mg/kg
Summary of the method: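 4T1 cells injected into the mammary fat pad of BALB/c mice; iv saline vehicle or 5, 10 or 20 mg/kg once weekly for 4 weeks; body weight, tumour volume, tumour weight, lung metastatic nodule count and metastasis score recorded; n = 10, mean ± SEM, ANOVA and Student's t test.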

[20] = Toxicity in BALB/c mouse xenografted with human NCI-H1975 cells assessed as body weight loss at 10 mg/kg,iv administrated once per week for 3 weeks; type: organism-based; details: in vivo, 504 h
[21] = Toxicity in BALB/c mouse xenografted with human MDA-MB-231 cells assessed as side effects at 10 mg/kg,iv administrated once per week for 3 weeks; type: organism-based; details: in vivo, 504 h
[22] = Toxicity in HaM/ICR mouse assessed as effect on motor coordination at 5 to 20 mg/kg,iv; type: organism-based; details: in vivo, dose 5-20 mg/kg
[23] = Drug metabolism in monkey hepatocytes assessed as MDA-205 metabolite formation at 20 uM incubated for 180 mins; type: ADME, cell-based, Macaca mulatta, Hepatocyte; details: rhesus monkey, 3 h
[24] = Drug metabolism in dog hepatocytes assessed as docetaxel metabolite formation at 20 uM incubated for 180 mins; type: ADME, cell-based, Canis lupus familiaris, Hepatocyte; details: 3 h
[25] = Stability in monkey plasma assessed as compound remaining at 40 uM incubated for 6 hrs; type: ADME, cell-free, Macaca mulatta; details: rhesus monkey
NCI-H460 = test: Antiproliferative activity against human NCI-H460 cells assessed inhibition of cell growth incubated for 72 hrs by SRB assay; type: functional, cell-based; details: NCI-H460, 72 h
[26] = Acute toxicity in Sprague-Dawley rat assessed as maximum tolerated dose at iv administration; type: organism-based; details: in vivo
Summary of the method: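 Acute toxicity after a single intravenous administration. […] In dogs, an approximate lethal dose range was determined.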

[27] = Toxicity in Beagle dog assessed as maximal non-toxic dose at iv administration; type: organism-based, Canis lupus familiaris; details: in vivo, read-out: MNTD
[28] = Toxicity in BALB/c mouse xenografted with human HCT-116 cells assessed as body weight loss at 5.7 mg/kg,iv administrated once per week for 3 weeks; type: organism-based; details: in vivo, 504 h
Summary of the method: (§2)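 Nude BALB/c nu/nu mice received subcutaneous human tumour cells into the right flank. Dosing started at mean tumour volume of 100–120 mm3, iv once weekly for 3 weeks; the taxane arm was an equimolar control. Body weight and overt side effects were monitored. Mean ± SEM, n = 8.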

[29] = Toxicity in BALB/c mouse xenografted with human HCT-116 cells assessed as side effects at 5.7 mg/kg,iv administrated once per week for 3 weeks; type: organism-based; details: in vivo, 504 h; summary of the method: as §2
4T1 [30] = test: Antitumor activity against mouse 4T1 cells implanted in BALB/c mouse assessed as decrease in serum MMP9 level at 5.7 mg/kg,iv administrated once per week for 4 weeks by ELISA; type: functional, organism-based
4T1 [31] = test: Antitumor activity against mouse 4T1 cells implanted in BALB/c mouse assessed as decrease in serum TIMP-1 level at 5.7 mg/kg,iv administrated once per week for 4 weeks by ELISA; type: functional, organism-based
4T1 [32] = test: Antitumor activity against mouse 4T1 cells implanted in BALB/c mouse assessed as decrease in tumor MMP9 expression level at 5.7 mg/kg,iv administrated once per week for 4 weeks by western blot assay; type: functional, organism-based
Summary of the method: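 4T1 cells injected into mammary fat pads of BALB/c mice. Saline vehicle or test article given iv once weekly for 4 weeks. Spleen, lung and tumor lysates immunoblotted for MMP2/MMP9 with β-actin as loading control. Bands averaged over five mice per group, representative of two independent experiments.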

CC(=O)O[C@@]12CO[C@@H]1C[C@H](O)[C@@]1(C)C(=O)[C@H](O)C3=C(C)[C@@H](OC(=O)[C@H](OC(=O)CCC(=O)NCCCC[C@H](NC(=O)CC[C@@H](NC(=O)[C@H](C)NC(=O)/C=C/c4ccc(F)cc4Cl)C(N)=O)C(=O)O)[C@@H](NC(=O)OC(C)(C)C)c4ccccc4)C[C@@](O)([C@@H](OC(=O)c4ccccc4)[C@H]21)C3(C)C
Tmax [1]: 15 min | Drug uptake [2]: Active | Vd [3]: 0.071 L/kg | half-life [4]: 10.7 min | half-life [5]: 9 min | MRT inf [6]: 20.3 min | MRT inf [7]: 18.4 min | MRT inf [8]: 13.9 min | AUC(0-inf) [9]: 1640 ng·h/mL | AUC(0-t) at 24 h [10]: 17200 ng·h/mL | AUC(0-t) at 24 h [11]: 5900 ng·h/mL | AUC(0-t) at 24 h [12]: 1590 ng·h/mL | AUC(0-t) at 24 h [13]: 6090 ng·h/mL | Tmax [14]: 30 min | Cmax [15]: 62500 ng/mL | Cmax [16]: 29600 ng/mL | Activity (4T1 [17]): Active | Activity [18]: Toxic | Activity (4T1 [19]): Active | Activity [20]: Non-Toxic | Activity [21]: Non-Toxic | Activity [22]: Non-Toxic | Drug metabolism [23]: Metabolite_Detected | Drug metabolism [24]: Metabolite_Detected | Stability [25]: Stable | IC50 (NCI-H460): 16.3 nM | MTD [26]: 9.4 mg/kg | NOAEL [27]: 6 mg/kg

CC(=O)O[C@@]12CO[C@@H]1C[C@H](O)[C@@]1(C)C(=O)[C@H](O)C3=C(C)[C@@H](OC(=O)[C@H](O)[C@@H](NC(=O)OC(C)(C)C)c4ccccc4)C[C@@](O)([C@@H](OC(=O)c4ccccc4)[C@H]21)C3(C)C [DOCETAXEL ANHYDROUS]
Activity [28]: Non-Toxic | Activity [29]: Non-Toxic | Activity (4T1 [30]): Active | Activity (4T1 [31]): Active | Activity (4T1 [32]): inactive
